Results as given in ChEMBL document CHEMBL1154674, “Synthesis and evaluation of three 18F-labeled aminophenylbenzothiazoles as amyloid imaging agents” (J Med Chem, 2009).
Each block holds one compound with its values, some of them ahead of it.

What was measured:
Format in all cases: ADME, organism-based, Macaca mulatta
[1] = Drug level in normal rhesus monkey pons assessed as standard uptake value at 81.2 MBq, iv after 3.5 mins by microPET; settings: in vivo
[2] = Drug level in normal rhesus monkey pons assessed as standard uptake value at 81.2 MBq, iv after 8 mins by microPET; settings: in vivo
[3] = Drug level in normal rhesus monkey pons assessed as standard uptake value at 81.2 MBq, iv after 165 mins by microPET; settings: in vivo, 2.75 h
[4] = Drug level in normal rhesus monkey parietal cortex assessed as standard uptake value at 81.2 MBq, iv after 37.5 mins by microPET; settings: in vivo, 0.625 h
[5] = Drug level in normal rhesus monkey parietal cortex assessed as standard uptake value at 81.2 MBq, iv after 52.5 mins by microPET; settings: in vivo, 0.875 h
[6] = Drug level in normal rhesus monkey parietal cortex assessed as standard uptake value at 81.2 MBq, iv after 145 mins by microPET; settings: in vivo
[7] = Drug level in normal rhesus monkey white matter assessed as standard uptake value at 81.2 MBq, iv after 32.5 mins by microPET; settings: in vivo
[8] = Drug level in normal rhesus monkey white matter assessed as standard uptake value at 81.2 MBq, iv after 47.5 mins by microPET; settings: in vivo
[9] = Drug level in normal rhesus monkey frontal cortex assessed as standard uptake value at 81.2 MBq, iv after 42.5 mins by microPET; settings: in vivo
[10] = Drug level in normal rhesus monkey frontal cortex assessed as standard uptake value at 81.2 MBq, iv after 65 mins by microPET; settings: in vivo
[11] = Drug level in normal rhesus monkey cerebellum assessed as standard uptake value at 81.2 MBq, iv after 22.5 mins by microPET; settings: in vivo, 0.375 h
How it was run: (§1)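 One normal rhesus monkey, each tracer given iv via the vena saphena (81.2, 96.3 or 109.4 MBq), with 1 day between tracer injections. Dynamic brain μPET over 180 min used frames of 5 × 60 s, 5 × 120 s, 9 × 300 s and 12 × 600 s. Images were reconstructed by filtered back projection with a RAMP filter. Regional time-activity curves were expressed as SUV.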

[12] = Drug level in normal rhesus monkey cerebellum assessed as standard uptake value at 81.2 MBq, iv after 27.5 mins by microPET; settings: in vivo; how it was run: as §1
[13] = Drug level in normal rhesus monkey frontal cortex assessed as standard uptake value at 81.2 MBq, iv after 6 mins by microPET; settings: in vivo, 0.1 h
[14] = Drug level in normal rhesus monkey frontal cortex assessed as standard uptake value at 81.2 MBq, iv after 27.5 mins by microPET; settings: in vivo
[15] = Drug level in normal rhesus monkey cerebellum assessed as standard uptake value at 81.2 MBq, iv after 10 mins by microPET; settings: in vivo; how it was run: as §1
[16] = Drug level in normal rhesus monkey thalamus assessed as standard uptake value at 96.3 MBq, iv after 3.5 mins by microPET; settings: in vivo
[17] = Drug level in normal rhesus monkey thalamus assessed as standard uptake value at 96.3 MBq, iv after 37.5 mins by microPET; settings: in vivo, 0.625 h
[18] = Drug level in normal rhesus monkey pons assessed as standard uptake value at 96.3 MBq, iv after 32.5 mins by microPET; settings: in vivo
[19] = Drug level in normal rhesus monkey parietal cortex assessed as standard uptake value at 96.3 MBq, iv after 2.5 mins by microPET; settings: in vivo
[20] = Drug level in normal rhesus monkey cerebellum assessed as standard uptake value at 96.3 MBq, iv after 32.5 mins by microPET; settings: in vivo; how it was run: as §1
[21] = Drug level in normal rhesus monkey frontal cortex assessed as standard uptake value at 96.3 MBq, iv after 10 mins by microPET; settings: in vivo
[22] = Drug level in normal rhesus monkey frontal cortex assessed as standard uptake value at 96.3 MBq, iv after 65 mins by microPET; settings: in vivo
[23] = Drug level in normal rhesus monkey white matter assessed as standard uptake value at 96.3 MBq, iv after 52.5 mins by microPET; settings: in vivo, 0.875 h
[24] = Drug level in normal rhesus monkey parietal cortex assessed as standard uptake value at 109.4 MBq, iv after 0.375 mins by microPET; settings: in vivo, 22 s
[25] = Drug level in normal rhesus monkey cerebellum assessed as standard uptake value at 109.4 MBq, iv after 75 mins by microPET; settings: in vivo, 1.25 h
How it was run: (§2)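 One normal rhesus monkey received each tracer via the vena saphena, with 1 day between injections. Dynamic μPET ran 180 min for 18F tracers (5×60 s, 5×120 s, 9×300 s, 12×600 s) and 90 min for the 11C tracer (5×60 s, 5×120 s, 9×300 s, 3×600 s). Filtered back-projection reconstruction (RAMP filter) was used. Time-activity curves were drawn to give regional SUV.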

[26] = Drug level in normal rhesus monkey cerebellum assessed as standard uptake value at 109.4 MBq, iv after 105 mins by microPET; settings: in vivo, 1.75 h
[27] = Drug level in normal rhesus monkey frontal cortex assessed as standard uptake value at 109.4 MBq, iv after 47.5 mins by microPET; settings: in vivo; how it was run: as §1
[28] = Drug level in normal rhesus monkey thalamus assessed as standard uptake value at 109.4 MBq, iv after 3.5 mins by microPET; settings: in vivo
[29] = Drug level in normal rhesus monkey cerebellum assessed as standard uptake value at 109.4 MBq, iv after 4.5 mins by microPET; settings: in vivo, 0.075 h
How it was run: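 Single normal rhesus monkey; each tracer given iv via the vena saphena, with 1 day between tracer injections. Dynamic μPET ran 180 min (5×60 s, 5×120 s, 9×300 s, 12×600 s). Images were reconstructed by filtered back projection with a RAMP filter. Regional time-activity curves were expressed as SUV.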

[30] = Drug level in normal rhesus monkey cerebellum assessed as standard uptake value at 152.9 MBq, iv after 42.5 mins by microPET; settings: in vivo; how it was run: as §2
[31] = Drug level in normal rhesus monkey cerebellum assessed as standard uptake value at 152.9 MBq, iv after 47.5 mins by microPET; settings: in vivo; how it was run: as §2
[32] = Drug level in normal rhesus monkey white matter assessed as standard uptake value at 152.9 MBq, iv after 1.5 mins by microPET; settings: in vivo, 0.025 h
[33] = Drug level in normal rhesus monkey thalamus assessed as standard uptake value at 152.9 MBq, iv after 47.5 mins by microPET; settings: in vivo
[34] = Drug level in normal rhesus monkey pons assessed as standard uptake value at 152.9 MBq, iv after 0.5 mins by microPET; settings: in vivo
[35] = Drug level in normal rhesus monkey pons assessed as standard uptake value at 152.9 MBq, iv after 75 mins by microPET; settings: in vivo, 1.25 h
[36] = Drug level in normal rhesus monkey parietal cortex assessed as standard uptake value at 152.9 MBq, iv after 6 mins by microPET; settings: in vivo, 0.1 h
[37] = Drug level in normal rhesus monkey parietal cortex assessed as standard uptake value at 152.9 MBq, iv after 22.5 mins by microPET; settings: in vivo, 0.375 h
[38] = Drug level in normal rhesus monkey parietal cortex assessed as standard uptake value at 152.9 MBq, iv after 75 mins by microPET; settings: in vivo, 1.25 h

SUV [1]: 4.503 | SUV [2]: 5.089 | SUV [3]: 4.946 | SUV [4]: 3.965 | SUV [5]: 3.552 | SUV [6]: 2.565 | SUV [7]: 3.799 | SUV [8]: 3.674 | SUV [9]: 5.476 | SUV [10]: 5.125 | SUV [11]: 2.518 | SUV [12]: 2.224 | SUV [13]: 5.127 | SUV [14]: 5.784 | SUV [15]: 3.021
Compound: CNc1ccc2nc(-c3ccc([18F])cc3)sc2c1

SUV [16]: 2 | SUV [17]: 2.33 | SUV [18]: 1.67 | SUV [19]: 2 | SUV [20]: 1.46 | SUV [21]: 2.13 | SUV [22]: 1.79 | SUV [23]: 1.4
Compound: CN(C)c1ccc2nc(-c3ccc([18F])cc3)sc2c1

SUV [24]: 0.34 | SUV [25]: 2.92 | SUV [26]: 2.5 | SUV [27]: 4.76 | SUV [28]: 4.66 | SUV [29]: 6.13
Compound: Nc1ccc2nc(-c3ccc([18F])cc3)sc2c1

SUV [30]: 0.936 | SUV [31]: 0.866 | SUV [32]: 0.292 | SUV [33]: 1.161 | SUV [34]: 0.041 | SUV [35]: 0.834 | SUV [36]: 2.16 | SUV [37]: 1.453 | SUV [38]: 0.682
Compound: [11CH3]Nc1ccc(-c2nc3ccc(O)cc3s2)cc1 [PITTSBURGH COMPOUND B]
